Measured values reported in the RNAGym collection of RNA variant scans (doi:10.1126/science.aae0568).
Variants at the floor of the assay were thinned out.

B1: tRNA (parent)
chain: GUUCCGUUGGCGUAAUGGUAACGCGUCUCCCUCCUAAGGAGAAGACUGCGGGUUCGAGUCCCGUACGGAACG

Variants of: B1
Assay: yeast fitness relative to wild type (ratio to wild type); higher = fitter; tRNA-Arg(CCU), competitive growth, 37 C, YPD
Method in brief: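 Gene amplicons from the start population and from each of six end populations were read by 100-nucleotide paired-end sequencing. Those end populations came from pooled Saccharomyces cerevisiae strains carrying tRNA-Arg(CCU) gene variants at the native locus, competed in YPD at 37°C for 24 hours. Fitness relative to wild type was worked out from changes in genotype frequencies. Genotypes needed ≥ 100 starting reads, and estimates < 0.5 were set to 0.5.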

Variant	yeast fitness
GUUCCGUUGGCGUAAUGGUAACGCGUCUCCCUCCUAAGGAGAACACUGUGGGUUCGAGUCCCGUACGGAACG	0.783
GUUCCGUUGGCGUAAUGGUAACGCGUCUCCCUCCUAAGGAGAACACUGUGGGUUCGAGGCCCGUACGGAACG	≤ 0.5
GUUCCGUUGGCGUAAUGGUAACGCGUCUCCCUCCUAAGGAGAACACUGCGGGUUAGAGUCCCGUACGGAACG	0.548
GUUCCGUUGGCGUAAUGGUAACGCGUCUCCCUCCUAAGGAGAACACUGCGGGUUGGAGUCCCGUACGGAACG	0.596
GUUCCGUUGGCGUAAUGGUAACGCGUCUCCCUCCUAAGGAGAACACUGCGGGUUGGAGUCCCGUGCGGAACG	0.555
GUUCCGUUGGCGUAAUGGUAACGCGUCUCCCUCCUAAGGAGAACACUGCGGGUUGGAGUCCCGUACGGUACG	0.746
GUUCCGUUGGCGUAAUGGUAACGCGUCUCCCUCCUAAGGAGAACACUGCGGGUUCGAGUCAUGUAUGGAACG	≤ 0.5
GUUCCGUUGGCGUAAUGGUAACGCGUCUCCCUCCUAAGGAGAACACUGCGGGUUCGAGUCGCGUACGGAACG	0.586
GUUCCGUUGGCGUAAUGGUAACGCGUCUCCCUCCUAAGGAGAACACUGCGGGUUCGAGUCUCGUACGGAACG	0.718
GUUCCGUUGGCGUAAUGGUAACGCGUCUCCCUCCUAAGGAGAACACUGCGGGUUCGAGUCCAGUACGGAACG	0.738
GUUCCGUUGGCGUAAUGGUAACGCGUCUCCCUCCUAAGGAGAACACUGCGGGUUCGAGUCCAGUAUGGAACG	≤ 0.5
GUUCCGUUGGCGUAAUGGUAACGCGUCUCCCUCCUAAGGAGAACACUGCGGGUUCGAGUCCGGUACGGAACG	0.644
GUUCCGUUGGCGUAAUGGUAACGCGUCUCCCUCCUAAGGAGAACACUGCGGGUUCGAGUCCGGUACGAAACG	≤ 0.5
GUUCCGUUGGCGUAAUGGUAACGCGUCUCCCUCCUAAGGAGAACACUGCGGGUUCGAGUCCUGUACGGCACG	0.696
GUUCCGUUGGCGUAAUGGUAACGCGUCUCCCUCCUAAGGAGAACACUGCGGGUUCGAGUCCUAUACGGAACG	≤ 0.5
GUUCCGUUGGCGUAAUGGUAACGCGUCUCCCUCCUAAGGAGAACACUGCGGGUUCGAGUCCCGUAAGGAACG	0.688
GUUCCGUUGGCGUAAUGGUAACGCGUCUCCCUCCUAAGGAGAACACUACGAGUUCGAGUCCCGUACGGAACG	0.985
GUUCCGUUGGCGUAAUGGUAACGCGUCUCCCUCCUAAGGAGAACACUGCAGGUUCGAGUCCCGUACGGAACG	0.861
GUUCCGUUGGCGUAAUGGUAACGCGUCUCCCUCCUAAGGAGAACACUGCAGGUUCGAGUCCCGUACCGAACG	0.604
GUUCCGUUGGCGUAAUGGUAACGCGUCUCCCUCCUAAGGAGAACACUGCCGGUUCGGGUCCCGUACGGUACG	≤ 0.5
GUUCCGUUGGCGUAAUGGUAACGCGUCUCCCUCCUAAGGAGAACACUGCCGAUGCGAGUCGCGUACGGAACG	≤ 0.5
GUUCCGUUGGCGUAAUGGUAACGCGUCUCCCUCCUAAGGAGAACACUGCGAGUUCGACACCCGUACGGAACG	≤ 0.5
GUUCCGUUGGCGUAAUGGUAACGCGUCUCCCUCCUAAGGAGAACACUGCGGAUUCGAGUCCGGUACGGGACG	≤ 0.5
GUUCCGUUGGCGUAAUGGUAACGCGUCUCCCUCCUAAGGAGAACACUGCGGAUUCGAGCCCCGGACGGAACG	0.553
GUUCCGUUGGCGUAAUGGUAACGCGUCUCCCUCCUAAGGAGAACACUGCGGCUUCGAGUCCCGUAGGGAACG	≤ 0.5

Variant	yeast fitness
GUUCCGUUGGCGUAAUGGUAACGCGUCUCCCUCCUAAGGAGAACACUGCGGGUUCAAGUCCCGUACGGAACG	0.795
GUUCCGUUGGCGUAAUGGUAACGCGUCUCCCUCCUAAGGAGAACACUGCGGGUUCGAGUCCCAUACGGAACG	0.83
GUUCCGUUGGCGUAAUGGUAACGCGUCUCCCUCCUAAGGAGAACACUGCGGGUUCGAGUCCCGUACAGAACG	0.722
GUUCCGUUGGCGUAAUGGUAACGCGUCUCCCUCCUAAGGAGAACACUGCGGGUUCGAGUCCCGUACUGAACG	0.855
GUUCCGUUGGCGUAAUGGUAACGCGUCUCCCUCCUAAGGAGAACACUGCGGGUUCGAGUCCCGUACGCAACG	0.81
GUUCCGUUGGCGUAAUGGUAACGCGUCUCCCUCCUAAGGAGAACACUGCGGGUUCGAGUCCCGUACGUAACG	0.661
GUUCCGUUGGCGUAAUGGUAACGCGUCUCCCUCCUAAGGAGAACACCGCGGGUUCGAGUCCCGUACGGAACG	0.822
GUUCCGUUGGCGUAAUGGUAACGCGUCUCCCUCCUAAGGAGAACACUGCGGGCUCGAGUCCCGUACGGAACG	0.797
GUUCCGUUGGCGUAAUGGUAACGCGUCUCCCUCCUAAGGAGAACACUGCGGGUACGAGUCCCGUACGGAACG	0.667
GUUCCGUUGGCGUAAUGGUAACGCGUCUCCCUCCUAAGGAGAACACUGCGGGUCCGAGUCCCGUACGGAACG	0.977
GUUCCGUUGGCGUAAUGGUAACGCGUCUCCCUCCUAAGGAGAACACUGCGGGUUCGAGACCCGUACGGAACG	0.581
GUUCCGUUGGCGUAAUGGUAACGCGUCUCCCUCCUAAGGAGAACACUGCGGGUUCGAGCCCCGUACGGAACG	0.791
GUUCCGUUGGCGUAAUGGUAACGCGUCUCCCUCCUAAGGAGAACACUGCGGGUUCGAGUCCCGCACGGAACG	0.858
GUUCCGUUGGCGUAAUGGUAACGCGUCUCCCUCCUAAGGAGAACACUGCGGGUUCGAGUCCCGGACGGAACG	0.653
GUUCCGUUGGCGUAAUGGUAACGCGUCUCCCUCCUAAGGAGAAUCCUGCCGGUUCGAGUCCCGUACGGAACG	≤ 0.5
GUUCCGUUGGCGUAAUGGUAACGCGUCUCCCUCCUAAGGAGAAUUCUGCGGGUUCGAGUCCCCUACGGAACG	≤ 0.5
GUUCCGUUGGCGUAAUGGUAACGCGUCUCCCUCCUAAGGAGAAUACUGGGGGUUCGAGUCCCGUACGGAACG	0.654
GUUCCGUUGGCGUAAUGGUAACGCGUCUCCCUCCUAAGGAGAAUACUGCGGGUUGGAGUCCCGUACGGAACG	≤ 0.5
GUUCCGUUGGCGUAAUGGUAACGCGUCUCCCUCCUAAGGAGAAGCCUGCGGGUUCGAGUCCCGUACGGAACG	0.987
GUUCCGUUGGCGUAAUGGUAACGCGUCUCCCUCCUAAGGAGAAGCCUGCGGGUUCGCGUCCCGUACGCAACG	0.517
GUUCCGUUGGCGUAAUGGUAACGCGUCUCCCUCCUAAGGAGAAGCCUGCGGGUUCGGGUCCCGUACGGAACG	0.858
GUUCCGUUGGCGUAAUGGUAACGCGUCUCCCUCCUAAGGAGAAGCCUGCGGGUUCGGGUCCCGUACGGACCG	0.764
GUUCCGUUGGCGUAAUGGUAACGCGUCUCCCUCCUAAGGAGAAGCCUGCGGGUUCGAGUCCCGUGCGGAACG	0.993
GUUCCGUUGGCGUAAUGGUAACGCGUCUCCCUCCUAAGGAGAAGCCUGCGGGUUCGAGUCCCGUUCGGAACG	0.833
GUUCCGUUGGCGUAAUGGUAACGCGUCUCCCUCCUAAGGAGAAGCCUGCGGGUUCGAGUCCCGUACGGCACG	0.744

Variant	yeast fitness
GUUCCGUUGGCGUAAUGGUAACGCGUCUCCCUCCUAAGGAGAAGCCUGCGGGUUCGAGUCCCGUACGGGACG	1.06
GUUCCGUUGGCGUAAUGGUAACGCGUCUCCCUCCUAAGGAGAAGCCUGCGGGUUCGAGUCCCGUACGGAGCG	0.957
GUUCCGUUGGCGUAAUGGUAACGCGUCUCCCUCCUAAGGAGAAGCAUGCGGGUUCGAGUCCCGUACGGAACG	0.991
GUUCCGUUGGCGUAAUGGUAACGCGUCUCCCUCCUAAGGAGAAGCAUGGGGGUUCGAGUCCCGUACGGAACG	0.722
GUUCCGUUGGCGUAAUGGUAACGCGUCUCCCUCCUAAGGAGAAGCGUGCGGGUUCGAGUCCCGUACGGAACG	1.01
GUUCCGUUGGCGUAAUGGUAACGCGUCUCCCUCCUAAGGAGAAGCGUGCGGGUUCCAGUCCCGUACGGAACG	0.563
GUUCCGUUGGCGUAAUGGUAACGCGUCUCCCUCCUAAGGAGAAGCUUGCGGGUUUGAGUCCUGUACGGAACG	≤ 0.5
GUUCCGUUGGCGUAAUGGUAACGCGUCUCCCUCCUAAGGAGAAGCUUGCGGGUUCGAGUCCCGUACCGAACG	0.584
GUUCCGUUGGCGUAAUGGUAACGCGUCUCCCUCCUAAGGAGAAGCUUGCGGGUUCGAGUCCCGCACGGAACG	0.79
GUUCCGUUGGCGUAAUGGUAACGCGUCUCCCUCCUAAGGAGAAGCCUGAGGGUUCGAGUCCCGUACGGAACG	0.603
GUUCCGUUGGCGUAAUGGUAACGCGUCUCCCUCCUAAGGAGAAGCCUGAGGGUUCGAGUCCCGUUCGGAACG	≤ 0.5
GUUCCGUUGGCGUAAUGGUAACGCGUCUCCCUCCUAAGGAGAAGCCUGAGGGUCCGAGUCCCGUACGGAACG	≤ 0.5
GUUCCGUUGGCGUAAUGGUAACGCGUCUCCCUCCUAAGGAGAAGCCUGGGGGUUCGAGUCCCGUACGGAACG	0.721
GUUCCGUUGGCGUAAUGGUAACGCGUCUCCCUCCUAAGGAGAAGCCUGUGGGUUCGAGUCCCGUACGGAACG	0.978
GUUCCGUUGGCGUAAUGGUAACGCGUCUCCCUCCUAAGGAGAAGCCUGUGGGUUCGAGUCCCGUACGGACCG	0.813
GUUCCGUUGGCGUAAUGGUAACGCGUCUCCCUCCUAAGGAGAAGCCUGUGGGUUUGAGUCCCGUACGGAACG	0.596
GUUCCGUUGGCGUAAUGGUAACGCGUCUCCCUCCUAAGGAGAAGCCUGCGGGUUAGAGUCCCGUACGGAACG	0.562
GUUCCGUUGGCGUAAUGGUAACGCGUCUCCCUCCUAAGGAGAAGCCUGCGGGUUGGAGUCUCGUACGGAACG	≤ 0.5
GUUCCGUUGGCGUAAUGGUAACGCGUCUCCCUCCUAAGGAGAAGCCUGCGGGUUUGAGUCCCGUACGGUACG	0.753
GUUCCGUUGGCGUAAUGGUAACGCGUCUCCCUCCUAAGGAGAAGCCUGCGGGUUUAAGUCCCGUACGGAACG	0.539
GUUCCGUUGGCGUAAUGGUAACGCGUCUCCCUCCUAAGGAGAAGCCUGCGGGUUUGAGUCCCGUACCGAACG	≤ 0.5
GUUCCGUUGGCGUAAUGGUAACGCGUCUCCCUCCUAAGGAGAAGCCUGCGGGUUUGAGUCCCGUACGCAACG	0.626
GUUCCGUUGGCGUAAUGGUAACGCGUCUCCCUCCUAAGGAGAAGCCUGCGGGUUCGAGUUCCGUACGGAACG	0.752
GUUCCGUUGGCGUAAUGGUAACGCGUCUCCCUCCUAAGGAGAAGCCUGCGGGUUCGAGUCGCGUACGGAACG	0.591
GUUCCGUUGGCGUAAUGGUAACGCGUCUCCCUCCUAAGGAGAAGCCUGCGGGUUCGAGUCCAGUACGGAACG	0.622
